Assay outcomes from PubChem BioAssay.
An excerpt weighted towards active compounds, which were near 4% of everything screened.
CHO parental Ca = counter-screen: ATP calcium response change in parental CHO cells. actives 0.63% (n = 330,000). parental CHO-K1, ATP-induced calcium, Fluo-8 fluorescence. AID 463079. inhibition, % at 5.6 µM;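 active means inhibition above that plate's mean sample inhibition plus 3 SD, cut at about 26% in these data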;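 further: 0% = ATP-challenged DMSO wells and 100% = DMSO wells without ATP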
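Material – parental CHO cells · Reagent – ATP stimulus · Compound – single nominal dose of 5.6 µM per compound · Detection – Fluo-8 fluorescence · Read-out basis – percent inhibition of calcium signal · Controls – ATP-challenged DMSO wells low, unchallenged DMSO wells high · Repeats – no replicates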
NTR1 ag = activates human neurotensin receptor 1; activation, % at 20 µM; NTR1-U2OS beta-arrestin-GFP spot imaging, agonist mode; P30989; actives 0.17% (n = 330,000);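 active means activation at or above 40% of the spot to cytoplasm intensity ratio, with at least 20 cells analyzed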;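 further: 0% = DMSO without peptide and 100% = 100 nM NTR1 peptide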
Target sequence (P30989 whole entry, looked up): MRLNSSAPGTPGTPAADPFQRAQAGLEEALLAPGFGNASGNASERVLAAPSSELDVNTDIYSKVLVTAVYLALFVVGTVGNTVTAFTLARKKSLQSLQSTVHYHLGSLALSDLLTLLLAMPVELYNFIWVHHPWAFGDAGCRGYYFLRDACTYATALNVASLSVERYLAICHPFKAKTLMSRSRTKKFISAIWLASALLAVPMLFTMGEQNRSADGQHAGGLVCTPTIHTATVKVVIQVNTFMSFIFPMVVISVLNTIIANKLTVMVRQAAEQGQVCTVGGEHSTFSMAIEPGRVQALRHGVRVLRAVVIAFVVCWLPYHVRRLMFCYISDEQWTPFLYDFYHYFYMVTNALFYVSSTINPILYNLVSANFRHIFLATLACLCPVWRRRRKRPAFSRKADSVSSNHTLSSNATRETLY
OX1R antag-1 = human HCRTR1 antagonism; O43613; CHO/OX1R cells, Fluo-8 calcium fluorescence, orexin A; inhibition, % at 5 µM; actives 0.43% (n = 330,000); AID 434989;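 active means inhibition above its plate's threshold, mean inhibition of all tested compounds on the plate plus 3 SD, cut at about 37% in these data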;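 further: 0% = orexin A challenge wells and 100% = SB-334867-A antagonist wells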
TAAR1 ag = human TAAR1 agonism; AID 624467; CHO RD-HGA16 TAAR1, Fluo-8 calcium fluorescence; vehicle wells 0%, saturating PEA agonist 100%; activation, % at 3 µM; Q96RJ0; actives 0.99% (n = 360,000);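 active means activation above the mean activation of all test compounds in the run plus 3 SD, cut at about 38% in these data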
Target sequence (Q96RJ0 whole entry, looked up): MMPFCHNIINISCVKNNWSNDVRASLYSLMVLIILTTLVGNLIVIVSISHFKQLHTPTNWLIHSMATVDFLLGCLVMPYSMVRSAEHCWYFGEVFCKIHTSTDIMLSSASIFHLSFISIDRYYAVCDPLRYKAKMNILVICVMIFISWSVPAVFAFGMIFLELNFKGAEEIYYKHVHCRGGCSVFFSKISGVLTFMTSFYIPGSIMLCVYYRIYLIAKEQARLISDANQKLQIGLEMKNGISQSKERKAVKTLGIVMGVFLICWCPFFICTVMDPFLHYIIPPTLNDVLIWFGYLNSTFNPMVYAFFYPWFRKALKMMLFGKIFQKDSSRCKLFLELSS
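test system = CHO RD-HGA16 cells carrying human TAAR1 plus Gα16 | schedule = 17-24 h seeding, 75 min 37 °C dye, 30 min RT | compound dosing = 3 µM single concentration | control set = DMSO and PEA EC100 | replicates = n 1 | signal = Fluo-8 fluorescence, 5 s baseline then 140 s kinetic read | measure = percent activation vs PEA EC100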
TAAR1 antagonist = antagonists of human TAAR1; actives 1.5% (n = 360,000); Q96RJ0; inhibition, % at 3 µM; CHO RD-HGA16 TAAR1, Fluo-8 calcium fluorescence, antagonist;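 active means inhibition above a per-plate cutoff, the mean inhibition of test compounds on that plate plus 3 SD, cut at about 49% in these data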;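 further: 0% = DMSO plus EC80 beta-PEA response and 100% = DMSO alone without agonist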
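Material: CHO RD-HGA16 cells bearing hTAAR1; compound dosing: one-point dosing, 3 µM nominal final; schedule: dye loading 75 min at 37 °C, then 30 min room temperature; measured by: calcium fluorescence with Fluo-8; control set: vehicle and agonist controls; replication: n of 1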
OX1R antag-2 = blocks the human orexin 1 receptor; O43613; OX1R-expressing cells, FRET antagonist read-out; inhibition, % at 6.6 µM; actives 1.8% (n = 330,000); in the data active means inhibition mostly above about 38%, no sharp cut-off; inactive means mostly below about 40%;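 further: 0% = agonist challenge alone and 100% = reference antagonist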
OX1R HTRF confirm = OX1R (human) antagonism, HTRF confirmed | shares compounds with OX1R antag-2 | OX1R-expressing cells, HTRF antagonist assay | inhibition, % at 6.6 µM | actives 49% (n = 1,800) | AID 492964; in the data active means inhibition above about 55%;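 further: CHO cells expressing OX1R stimulated with orexin A at about EC80; 0% = agonist challenge alone and 100% = reference antagonist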
CHO-K1 HTRF cnt = signal in parental CHO-K1 cells, OX1R antagonist counter-screen | actives 48% (n = 1,800) | inhibition, % at 6.6 µM | AID 493232 | HTRF counterscreen | shares compounds with OX1R antag-2; in the data active means inhibition above about 17%;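 further: 0% = agonist challenge with vehicle and 100% = vehicle alone without agonist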
* marks the source's active call; other numbers are inactive results; . = no result given; + = active, no number; ! = not active in a repeat.

SMILES | CHO parental Ca | NTR1 ag | OX1R antag-1 | TAAR1 ag | TAAR1 antagonist | OX1R antag-2 | OX1R HTRF confirm | CHO-K1 HTRF cnt
CC1CN(S(=O)(=O)c2cccc(C(=O)Nc3ccccc3N3CCCC3)c2)CC(C)O1 (stereo not drawn) | -20 | 0 | -42 | 2 | -25 | 5 | . | .
CC1CN(C(=O)CSc2nnc(CNC(=O)c3ccc(S(=O)(=O)N(C)C)cc3)o2)CC(C)O1 (stereo not drawn) | 2 | 0 | 6 | 0 | 8 | 4 | . | .
CCOC(=O)Cc1csc(NC(=O)CSc2ncnc3c2cnn3-c2ccc(OC)cc2)n1 | 13 | 2 | 29 | 18 | 50* | 80* | 27 | 4
CCc1ccccc1NC(=O)Cn1nnc(-c2cccs2)n1 | -14 | 1 | 13 | 3 | -12 | 7 | . | .
CCOC(=O)c1c(NC(=O)CSc2c[nH]c3ccccc23)sc2c1CCCC2 | 0 | 29 | -19 | 0 | 1 | 1 | . | .
Cc1ccc2c(c1)[C@@H]1CN(C)CC[C@@H]1N2S(=O)(=O)c1ccc(F)cc1 | -15 | 0 | -15 | 2 | -11 | 2 | . | .
CCC(=O)Nc1ccc(C(=O)NNC(=O)c2cc([N+](=O)[O-])cc([N+](=O)[O-])c2)cc1 | 5 | 1 | -6 | 13 | 6 | 181* | 19 | 11
Cc1cc(C)c[n+](-c2nc3ccccc3nc2C(=C=[N-])C#N)c1 | 0 | 0 | 3 | 1 | -2 | 84*! | 32 | 33*
Cc1cc(C)c2c(=O)n(CC(=O)N3CCC(Cc4ccccc4)CC3)sc2n1 | . | 11 | . | . | . | . | . | .
CCn1c2ccccc2c2cc(NC(=O)c3ccc(C)c([N+](=O)[O-])c3)ccc21 | -15 | 3 | 4 | 1 | 2 | 77* | 88* | 13
S=C1NCCN1c1ccc(Cl)cc1 | . | . | . | 2 | -10 | . | . | .
CC(C)c1[nH]nc2c1C(c1ccccc1)N(Cc1ccccc1)C2=O (stereo not drawn) | . | . | . | 7 | -3 | . | . | .
COc1cc2sc3ccc(-c4ccc(N(C)C)nc4)cc3c(=O)c2cc1OC | -18 | -6 | -6 | 4 | -14 | 80* | 65* | 17
COc1ccc(-n2nc([N+](=O)[O-])c(=NC3CCN(Cc4ccccc4)CC3)n2O)cc1 | -20 | 0 | -37 | 4 | 4 | 79* | 61* | 55*
Cc1c(C(=O)OCC(=O)N(C)c2ccccc2)oc2ccccc12 | -15 | 0 | -13 | 5 | -1 | 32 | . | .
Cc1ncc(CO)c2cc(C(N)=O)c(=Nc3ccccc3)oc12 | -13 | 2 | -19 | 9 | 2 | 150* | 31 | 42*
Cc1cc(C(=O)Nc2cccc3cccnc23)ccc1[N+](=O)[O-] | -28 | 3 | 11 | 16 | -3 | 80* | 56* | 9
C=CCNC(=O)c1ccc2c(c1)S(=O)(=O)c1ccccc1C2=O | -12 | 0 | -23 | 5 | 2 | 126* | 58* | 58*
O=C(NCc1ccccc1)[C@@H]1CCCN1C(=O)[C@H]1CCCN1C(=O)c1ccc(OC(F)(F)F)cc1 | . | . | . | -1 | -11 | . | . | .
Cc1ccc2ncc(NC(=O)c3ccc(F)cc3)c(=O)n2c1 | -1 | -1 | -19 | 18 | -7 | 91* | 29 | 33*
CCOc1ccc(N=Nc2c(=O)[nH]n3c(C)cc(C)nc23)cc1 | -2 | 4 | -9 | -1 | -1 | 149* | 64* | 74*
Cc1cc(C(=O)CSc2nc3ccc(Cl)cc3[nH]2)c(C)n1C | -14 | 1 | -33 | 6 | -8 | 24 | . | .
COc1ccccc1NC(=O)COC(=O)c1cc(C)oc1C | -38 | 0 | -1 | 3 | -2 | 18 | . | .
Cc1ccc(/C=C2\SC(=O)N(CCC(=O)N3CCN(C)CC3)C2=O)cc1 | -6 | 1 | -30 | -2 | -7 | 126* | 24 | 27*
O=C(Nc1ccccc1)C1CCCCN1S(=O)(=O)c1ccccc1 (stereo not drawn) | -8 | 0 | 11 | -1 | -17 | 80* | 60* | 2
SMILES | CHO parental Ca | NTR1 ag | OX1R antag-1 | TAAR1 ag | TAAR1 antagonist | OX1R antag-2 | OX1R HTRF confirm | CHO-K1 HTRF cnt
O=C(Nc1ccccc1)[C@@H]1CC=C[C@@H]2CCN(Cc3ccccc3)C(=O)[C@@H]21 | -14 | 0 | 28 | 10 | 4 | 83* | 86* | 4
COC(=O)c1cc2c(c3c4cc(OC)ccc4n(S(=O)(=O)c4ccc(C)cc4)c13)C(=O)N(C)C2 | . | . | . | 0 | -19 | . | . | .
CN(C)/C=C1/Oc2c(ccc3ccccc23)C1=O | 2 | 0 | -3 | 0 | -17 | 88* | 85* | -6
CCOC(=O)N1CCN(C(=O)C[C@@H]2C[C@@]3(C(=O)OCC)CCC=C3N(Cc3ccc(Cl)cc3Cl)C2=O)CC1 | . | . | . | -1 | -18 | . | . | .
CCN1CCc2c(C#N)c(N3CCOCC3)nc(NCCO)c2C1 | 1 | 0 | -1 | 4 | 5 | 78* | 7 | -1
O=S1(=O)N[C@H](Cc2ccccc2)COc2cc(Br)ccc21 | . | . | . | -1 | -25 | . | . | .
CCC(C)(C)NC(=O)C(c1ccc(OC)cc1)N(C(=O)CCC(=O)Nc1cc(C)on1)c1ccc2c(c1)OCCO2 (stereo not drawn) | -13 | 0 | -28 | -3 | -1 | 9 | . | .
Cc1ccc2c(c1)N(CC(=O)NC1CCCCC1C)C(=O)CO2 (stereo not drawn) | -14 | 0 | -12 | 0 | 16 | 111* | 37 | -2
CC(=O)c1ccc(OCC(=O)Nc2c(C)nn(-c3ccccc3)c2C)cc1 | -8 | 0 | -8 | 9 | 16 | 91* | 27 | 7
Fc1ccc(NC(=S)NCCc2ccc(Cl)cc2)cc1 | -9 | 1 | 5 | 7 | 2 | -3 | . | .
O=C(CN1C2=NCCCN2c2ccccc21)c1ccc([N+](=O)[O-])cc1 | -16 | 0 | -15 | 5 | -18 | 87* | 58* | 62*
Cc1ccc(CN(C)C(=O)c2c(C)nn(-c3ccccc3)c2C)cc1 | 1 | 0 | -8 | 1 | -22 | 8 | . | .
Cc1c(/C=C/C(=O)c2cccs2)cnn1C | -15 | 2 | 10 | 3 | -11 | 103* | 62* | 15
Cc1ccccc1NS(=O)(=O)c1ccc(C(=O)N2CCCC(C(F)(F)F)C2)cc1 (stereo not drawn) | -8 | 1 | -10 | 21 | 27 | 15 | . | .
CS(=O)(=O)N1CCN(c2ccccc2NC(=O)c2ccc([N+](=O)[O-])o2)CC1 | -20 | 3 | -2 | 10 | 8 | 35 | . | .
CCCC(=O)OC[C@H]1CN(C2CCCC2)S(=O)(=O)c2c(Oc3ccc(C(C)(C)C)cc3)cccc2O1 | . | . | . | 2 | -19 | . | . | .
CCOC(=O)C1CCN(C(=O)C2CCN(C(=O)c3ccc([N+](=O)[O-])cc3)CC2)CC1 | -7 | 0 | -9 | . | . | 81* | 34 | 26*
Cc1cc(N2CCN(C)CC2)nc2ccc(NC(=O)CCC3CCCC3)cc12 | -11 | 4 | -46 | 0 | -9 | 6 | . | .
